Test results taken from PMC5424638 (Biomolecules & Therapeutics, 2016).

Legend:
Cytotoxicity assay = type: cell-based, rat; conditions: Sprague-Dawley, rat, primary neonatal rat cardiomyocytes
How it was run: (§1)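 Ventricles from 1–3-day-old Sprague-Dawley rats were digested with 0.05% collagenase II/0.05% trypsin at 37°C, pre-plated 1.5 h to remove nonmyocytes, and cultured 3 days in DMEM/10% FBS. Cells were exposed to test compound at 0.01–1000 µM for 72 h (final DMSO ≤0.05%). MTT was added for 4 h at 37°C and absorbance read at 570 nm. TC50 (50% viability loss vs untreated) came from at least three dose-response curves.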

CVB3-induced myocarditis = assay: CVB3-induced viral myocarditis mouse model, cardiac pathological score; type: in vivo, BALB/c mice; conditions: for Pathological score (grade): day 7, n=10; for Myocardial damage compared with the infected control (model) group: 20, 40 and 60 mg/kg, day 7
How it was run: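 Four-week-old male BALB/c mice (n=10/group, pathogen-free) received CVB3 i.p. at 100xTCID50 in 0.1 ml RPMI 1640. From day 2, interferon alpha was given i.p. once daily, and test compound at 20, 40 or 60 mg/kg was given by oral gavage in 0.5% CMC-saline. On day 7, ventricles were formalin-fixed, paraffin-embedded, cut at 4 µm and H&E stained. Inflamed fraction of the section (eyepiece grid, x200) was graded 0–4 (<25%, 25–50%, 50–75%, >75%).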

CVB3 = assay: Virus titration from heart homogenate of CVB3-infected mice; type: in vivo, BALB/c mice; conditions: day 7, n=10
[1] = ref Yuan et al., 1992; cited from earlier work
CVB3 (Nancy strain) = assay: Anti-viral activity assay in CVB3-infected cardiomyocytes; type: cell-based, coxsackievirus B3; conditions: for IC50: Enterovirus B, CVB3, Cardiomyocyte, 72 h; for TI (TC50/IC50): cardiomyocytes
How it was run: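 Neonatal rat cardiomyocytes grown to confluence (about 1x10^4 cells/well) were infected with CVB3 (Nancy strain, 100 TCID50) for 2 h in six replicates. Cells were washed three times with PBS, then exposed to serial dilutions of test compound for 72 h. XTT plus phenazine methosulfate was added for 2 h, and OD was read at 450 nm (reference 690 nm). Inhibition was (ODtv−ODcv)/(ODcd−ODcv)x100, giving IC50 and TI (TC50/IC50).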

[2] = system: neonatal rat cardiomyocytes; assay: Cytotoxicity assay; type: cell-based; conditions: for 50% toxic concentration (CC50) fold higher than in the cinnamaldehyde group: cardiomyocytes
How it was run: as §1

[3] = 24 h stability in blood at room temperature; type: in vitro ADME, rat; conditions: unpublished data
[4] = Pharmacokinetics in rats after single oral administration; type: in vivo, rat; conditions: single oral dose 20 mg/kg, preliminary, unpublished data
IL-6 mRNA = IL-6 mRNA expression in CVB3-infected cardiomyocytes; type: cell-based, rat; conditions: 10 μM, 12 h
How it was run: (§2)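 Neonatal rat cardiomyocytes were infected with CVB3 and then incubated with 10 µM test compound. Cytokine mRNA expression in the cells was measured by real-time PCR after 12 h. Data are given as mean ± SD.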

TNF-α mRNA = TNF-α mRNA expression in CVB3-infected cardiomyocytes; type: cell-based, rat; conditions: 10 μM, 12 h
How it was run: as §2

IL-1β [5] = assay: IL-1β protein expression in CVB3-infected cardiomyocytes; type: cell-based, rat; conditions: 10 μM, 24 h
How it was run: (§3)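 CVB3-infected neonatal rat cardiomyocytes were treated with 10 µM test compound for 24 h. Whole-cell lysates (equal protein) were run on 15% SDS-PAGE and transferred to nitrocellulose. Membranes were blocked in 5% skimmed milk for 2 h at room temperature, probed with cytokine and GAPDH antibodies overnight at 4°C, then with HRP secondary for 1 h, and detected by chemiluminescence. Bands were expressed as ratio to GAPDH (n=3, mean ± SD).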

IL-6 [6] = assay: IL-6 protein expression in CVB3-infected cardiomyocytes; type: cell-based, rat; conditions: 10 μM, 24 h
How it was run: as §3

IL-1β mRNA = IL-1β mRNA expression in CVB3-infected cardiomyocytes; type: cell-based, rat; conditions: 10 μM, 12 h
How it was run: as §2

TNF-α [7] = assay: TNF-α protein expression in CVB3-infected cardiomyocytes; type: cell-based, rat; conditions: 10 μM, 24 h
How it was run: as §3

TNF-α [8] = assay: TNF-α level in culture supernatant of CVB3-infected cardiomyocytes; type: cell-based, rat; conditions: 10 μM, 72 h; viral control 80.12 ± 8.40
IL-6 [9] = assay: IL-6 level in culture supernatant of CVB3-infected cardiomyocytes; type: cell-based, rat; conditions: 10 μM, 72 h; viral control 337.46 ± 29.22
IL-1β [10] = assay: IL-1β level in culture supernatant of CVB3-infected cardiomyocytes; type: cell-based, rat; conditions: 10 μM, 72 h; viral control 163.64 ± 19.75

Compound	Stability in blood [3]	Time at which peak concentration was achieved after oral administration [4]	CC50 at 72 h (Cytotoxicity assay)	Pathological score (grade) (CVB3-induced myocarditis; 40 mg/kg/day)	Viral titers (CVB3; 40 mg/kg/day)	IC50 (CVB3 (Nancy strain))	TI (TC50/IC50) (CVB3 (Nancy strain))	50% toxic concentration (CC50) fold higher than in the cinnamaldehyde group [2]	Pathological score (grade) (CVB3-induced myocarditis; 20 mg/kg/day, oral gavage)	Pathological score (grade) (CVB3-induced myocarditis; 60 mg/kg/day, oral gavage)	Myocardial damage compared with the infected control (model) group (CVB3-induced myocarditis)	Viral titers (CVB3; 20 mg/kg/day, oral gavage)	IL-6 mRNA expression (IL-6 mRNA)	TNF-α mRNA expression (TNF-α mRNA)	CVB3-mediated IL-1β expression (Western blot) (IL-1β [5])	CVB3-mediated IL-6 expression (Western blot) (IL-6 [6])	IL-1β mRNA expression (IL-1β mRNA)	CVB3-mediated TNF-α expression (Western blot) (TNF-α [7])	also measured
O=CC=Cc1ccccc1 [Cinnamaldehyde, 3-phenyl-2-propenal, reference compound]	–	–	0.98 ± 0.12 µM	2.40 ± 0.50 grade	2.80 ± 0.63 Log TCID50/mg	24.2 ± 4.77 µM	0.04	–	–	–	–	–	–	–	–	–	–	–	Half-life in rat blood [1]: 4 min
Cc1ccc(/C=C/C=O)cc1 [Compound 1, (E)-3-p-tolylacrylaldehyde]	–	–	3.96 ± 0.29 µM	–	–	–	–	–	–	–	–	–	–	–	–	–	–	–	–
COc1ccc(/C=C/C=O)cc1 [Compound 3, (E)-3-(4-methoxyphenyl)acrylaldehyde]	–	–	7.88 ± 0.82 µM	–	–	–	–	–	–	–	–	–	–	–	–	–	–	–	–

More lines, main results first:

Stability in blood [3]	Time at which peak concentration was achieved after oral administration [4]	Compound	CC50 at 72 h (Cytotoxicity assay)	Pathological score (grade) (CVB3-induced myocarditis; 40 mg/kg/day)	Viral titers (CVB3; 40 mg/kg/day)	IC50 (CVB3 (Nancy strain))	TI (TC50/IC50) (CVB3 (Nancy strain))	50% toxic concentration (CC50) fold higher than in the cinnamaldehyde group [2]	Pathological score (grade) (CVB3-induced myocarditis; 20 mg/kg/day, oral gavage)	Pathological score (grade) (CVB3-induced myocarditis; 60 mg/kg/day, oral gavage)	Myocardial damage compared with the infected control (model) group (CVB3-induced myocarditis)	Viral titers (CVB3; 20 mg/kg/day, oral gavage)	IL-6 mRNA expression (IL-6 mRNA)	TNF-α mRNA expression (TNF-α mRNA)	CVB3-mediated IL-1β expression (Western blot) (IL-1β [5])	CVB3-mediated IL-6 expression (Western blot) (IL-6 [6])	IL-1β mRNA expression (IL-1β mRNA)	CVB3-mediated TNF-α expression (Western blot) (TNF-α [7])	also measured
stable for 24 h	about 1.2 h	O=C/C=C/c1ccc(Cl)cc1 [Compound 2, (E)-3-(4-chlorophenyl) acrylaldehyde]	6970 µM	2.85 ± 0.70 grade	3.20 ± 0.63 Log TCID50/mg	2110 µM	3.31	7114 fold	2.85 ± 0.70 grade	2.75 ± 0.60 grade	no significant difference	3.30 ± 0.48 Log TCID50/mg	–	–	–	–	–	–	CC50 ([2]; neonatal rat cardiomyocytes, 0.01–1000 μM, 72 h, MTT, called TC50 in methods): no obvious cytotoxicity; Viral titers (CVB3; 60 mg/kg/day, oral gavage): 3.10 ± 0.57 Log TCID50/mg
stable for 24 h	~3.3 h	Cc1ccc(/C=C(\Br)C=O)cc1 [Compound 4, (Z)-2-bromo-3-p-tolylacrylaldehyde]	38.6 ± 4.89 µM	2.10 ± 0.60 grade	2.90 ± 0.57 Log TCID50/mg	11.4 ± 2.22 µM	3.39	39 fold	2.80 ± 0.70 grade	1.90 ± 0.60 grade	significantly reduced	3.10 ± 0.74 Log TCID50/mg	inhibited	inhibited	markedly diminished	markedly diminished	inhibited	markedly diminished	–
stable for 24 h	~2.1 h	O=C/C(Br)=C/c1ccc(Cl)cc1 [Compound 5, (Z)-2-bromo-3-(4-chlorophenyl) acrylaldehyde]	85.7 ± 7.63 µM	1.75 ± 0.60 grade	–	2.12 ± 0.37 µM	40.42	87 fold	1.95 ± 0.40 grade	1.30 ± 0.50 grade	significantly reduced	2.80 ± 0.42 Log TCID50/mg	inhibited	inhibited	markedly diminished	markedly diminished	inhibited	markedly diminished	TNF-α level in culture supernatant (TNF-α [8]): 43.60 ± 4.77 pg/mL; IL-6 level in culture supernatant (IL-6 [9]): 232.80 ± 19.62 pg/mL; IL-1β level in culture supernatant (IL-1β [10]): 112.72 ± 13.60 pg/mL
